The subject of data set [1] is Pseudomonas aeruginosa. In words: Antibacterial activity against multidrug-resistant Pseudomonas aeruginosa K44-24 producing imipenem-type carbapenemase-14 cultured in MHB medium assessed as reduction in bacterial growth incubated for 24 hrs by microdilution susceptibility test. The settings on record: K44-24, 24 h. Format: functional. The method, boiled down:
(§1)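 Broth microdilution per CLSI M07-A9 (modified). Working solutions made from concentrated DMSO stocks kept at r.t., diluted in double-distilled water, final DMSO <1%. Inoculum 1–1.2 x 10⁶ cells/mL in Mueller-Hinton broth, mixed 1:1 with compound. 37 °C, 24 h, four parallels. Read as OD₆₀₀. Where precipitation left residual OD, the point of major OD decrease was taken as the inhibitory concentration.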
Background: Broth dilution looks for growth in wells or tubes with falling amounts of substance.

Data set [2] relates to Staphylococcus aureus. In words: Antibacterial activity against multidrug-resistant Staphylococcus aureus 85/2082 cultured in MHB medium assessed as reduction in bacterial growth incubated for 24 hrs by microdilution susceptibility test. Format: functional. The note with it: 85/2082, 24 h. The method, boiled down: as §1
The test system of data set [3] is Staphylococcus aureus. In words: Antibacterial activity against multidrug-resistant Staphylococcus aureus NCTC 10442 cultured in MHB medium assessed as reduction in bacterial growth incubated for 24 hrs by microdilution susceptibility test. The note with it: NCTC 10442, 24 h. It counts as functional. The method, boiled down: as §1
Data set [4] deals with Klebsiella pneumoniae. In words: Antibacterial activity against multidrug-resistant Klebsiella pneumoniae K47-25 producing carbapenemase-2 cultured in MHB medium assessed as reduction in bacterial growth incubated for 24 hrs by microdilution susceptibility test. It counts as functional. The note with it: K47-25, 24 h. The method, boiled down: as §1
The test system of data set [5] is Escherichia coli. In words: Antibacterial activity against multidrug-resistant Escherichia coli 50639799 producing Verona integron encoded metallo beta-lactamse-29 cultured in MHB medium assessed as reduction in bacterial growth incubated for 24 hrs by microdilution susceptibility test. Format: functional. The note with it: Escherichia coli, 50639799, 24 h. The method, boiled down: as §1

Data set [6] concerns Escherichia coli. In words: Antibacterial activity against multidrug-resistant Escherichia coli 50579417 producing oxcillinase-48 cultured in MHB medium assessed as reduction in bacterial growth incubated for 24 hrs by microdilution susceptibility test. Format: functional. The settings on record: Escherichia coli, 50579417, 24 h. An outline of the steps: as §1
In data set [7] the test system is Enterococcus faecium. In words: Antibacterial activity against multidrug-resistant Enterococcus faecium 50673722 cultured in BHIB medium assessed as reduction in bacterial growth incubated for 24 hrs by microdilution susceptibility test. The settings on record: Enterococcus faecium, 50673722, 24 h. It counts as functional. An outline of the steps: (§2)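 Enterococci grown in Brain Heart Infusion broth, otherwise broth microdilution per CLSI M07-A9 (modified). Concentrated DMSO stocks kept at r.t. and diluted in double-distilled water, final DMSO <1%. Inoculum 1–1.2 x 10⁶ cells/mL mixed 1:1 with compound. 37 °C, 24 h, four parallels. OD₆₀₀ read-out, lowest concentration with no growth.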

Data set [8] concerns Pseudomonas aeruginosa. In words: Antibacterial activity against multidrug-resistant Pseudomonas aeruginosa K34-7 producing Verona integron encoded metallo beta-lactamse-2 cultured in MHB medium assessed as reduction in bacterial growth incubated for 24 hrs by microdilution susceptibility test. The note with it: K34-7, 24 h. Format: functional. The method, boiled down:
as §1

The subject of data set [9] is Corynebacterium glutamicum. In words: Antibacterial activity against Corynebacterium glutamicum ATCC 13032 cultured in MHB medium assessed as no bacterial growth incubated at 20 degC for 24 hrs by microdilution susceptibility test. It counts as functional. The settings on record: ATCC 13032, 24 h. An outline of the steps: (§3)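 Broth microdilution per CLSI M07-A9 with modifications. Inoculum about 2.5–3 x 10⁴ cells/mL in Mueller-Hinton broth, mixed 1:1 with test derivative. DMSO stocks diluted in double-distilled water, final DMSO <1%. Incubation 24 h at 37 °C (20 °C for C. glutamicum). Growth and sterility controls included; oxytetracycline reference.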

In data set [10] the test system is Escherichia coli. In words: Antibacterial activity against multidrug-resistant Escherichia coli 50857972 producing imipenem-type carbapenemase-26 cultured in MHB medium assessed as reduction in bacterial growth incubated for 24 hrs by microdilution susceptibility test. The settings on record: Escherichia coli, 50857972, 24 h. Format: functional. The method, boiled down:
as §1

In data set [11] the test system is Staphylococcus aureus. In words: Antibacterial activity against multidrug-resistant Staphylococcus aureus IHT 99040 cultured in MHB medium assessed as reduction in bacterial growth incubated for 24 hrs by microdilution susceptibility test. It counts as functional. The note with it: IHT 99040, 24 h. The method, boiled down: as §1
Data set [12] relates to Acinetobacter baumannii. In words: Antibacterial activity against multidrug-resistant Acinetobacter baumannii K44-35 producing oxcillinase-23 cultured in MHB medium assessed as reduction in bacterial growth incubated for 24 hrs by microdilution susceptibility test. It counts as functional. The note with it: K44-35, 24 h. The method, boiled down: as §1
Data set [13] deals with Staphylococcus aureus. In words: Antibacterial activity against multidrug-resistant Staphylococcus aureus N315 cultured in MHB medium assessed as reduction in bacterial growth incubated for 24 hrs by microdilution susceptibility test. It counts as functional. The settings on record: N315, 24 h. An outline of the steps:
as §1

Data set [14] concerns Pseudomonas aeruginosa. In words: Antibacterial activity against multidrug-resistant Pseudomonas aeruginosa 50692172 producing New Delhi metallo-beta-lactamase-1 cultured in MHB medium assessed as reduction in bacterial growth incubated for 24 hrs by microdilution susceptibility test. It counts as functional. The settings on record: Pseudomonas aeruginosa, 50692172, 24 h. An outline of the steps: as §1

Data set [15] concerns Pseudomonas aeruginosa. In words: Antibacterial activity against Pseudomonas aeruginosa PA01 DSM 19880 (ATCC 15692) cultured in MHB medium assessed as no bacterial growth incubated at 37 degC for 24 hrs by microdilution susceptibility test. It counts as functional. The settings on record: PAO1 DSM 19880 (ATCC 15692). The method, boiled down:
as §3

Data set [16] has as its system Escherichia coli. In words: Antibacterial activity against multidrug-resistant Escherichia coli 50739822 producing New Delhi metallo-beta-lactamase-1 cultured in MHB medium assessed as reduction in bacterial growth incubated for 24 hrs by microdilution susceptibility test. Format: functional. The settings on record: Escherichia coli, 50739822, 24 h. An outline of the steps: as §1

In data set [17] the test system is Pseudomonas aeruginosa. In words: Antibacterial activity against multidrug-resistant Pseudomonas aeruginosa K34-73 producing Verona integron encoded metallo beta-lactamse-4 cultured in MHB medium assessed as reduction in bacterial growth incubated for 24 hrs by microdilution susceptibility test. It counts as functional. The note with it: K34-73, 24 h. The method, boiled down: as §1

Data set [18] relates to Enterococcus faecium. In words: Antibacterial activity against multidrug-resistant Enterococcus faecium 50901530 cultured in BHIB medium assessed as reduction in bacterial growth incubated for 24 hrs by microdilution susceptibility test. The settings on record: Enterococcus faecium, 50901530, 24 h. It counts as functional. An outline of the steps:
as §2

Data set [19] concerns Acinetobacter baumannii. In words: Antibacterial activity against multidrug-resistant Acinetobacter baumannii K55-13 producing oxcillinase-24 cultured in MHB medium assessed as reduction in bacterial growth incubated for 24 hrs by microdilution susceptibility test. It counts as functional. The settings on record: K55-13, 24 h. An outline of the steps: as §1
Data set [20] is described as follows: Selectivity index, ratio of EC50 for hemolytic activity against human RBC to MIC for antibacterial activity against Staphylococcus aureus ATCC 9144. It counts as toxicity. The settings on record: human red blood cells (RBC). The method, boiled down:
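Selectivity index is the RBC haemolysis EC50 divided by the MIC against the E. coli or S. aureus reference strain.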

The test system of data set [21] is Klebsiella pneumoniae. In words: Antibacterial activity against multidrug-resistant Klebsiella pneumoniae 50625602 producing oxcillinase-245 cultured in MHB medium assessed as reduction in bacterial growth incubated for 24 hrs by microdilution susceptibility test. It counts as functional. The note with it: Klebsiella pneumoniae, 50625602, 24 h. The method, boiled down:
as §1

The test system of data set [22] is Pseudomonas aeruginosa. In words: Antibacterial activity against multidrug-resistant Pseudomonas aeruginosa 50692520 producing Verona integron encoded metallo beta-lactamse cultured in MHB medium assessed as reduction in bacterial growth incubated for 24 hrs by microdilution susceptibility test. It counts as functional. The settings on record: Pseudomonas aeruginosa, 50692520, 24 h. The method, boiled down: as §1

Data set [23] deals with Klebsiella pneumoniae. In words: Antibacterial activity against multidrug-resistant Klebsiella pneumoniae 50667959 producing Verona integron encoded metallo beta-lactamse-1 cultured in MHB medium assessed as reduction in bacterial growth incubated for 24 hrs by microdilution susceptibility test. The note with it: Klebsiella pneumoniae, 50667959, 24 h. Format: functional. An outline of the steps: as §1

The test system of data set [24] is Staphylococcus aureus. In words: Antibacterial activity against Staphylococcus aureus ATCC 9144 cultured in MHB medium assessed as no bacterial growth incubated at 37 degC for 24 hrs by microdilution susceptibility test. Format: functional. The settings on record: ATCC 9144, 24 h. An outline of the steps:
as §3

Values after ≈ are worked out from the molar mass of the structure shown.

The term MIC denotes the smallest concentration in the dilution series that meets the test's criterion for growth inhibition. Regarding `NCCNC(=O)C(CN)(Cc1ccc(C(F)(F)F)cc1)Cc1ccc(C(F)(F)F)cc1`, the MIC with Pseudomonas aeruginosa [1], with Staphylococcus aureus [2], in the data set on Staphylococcus aureus [3], in the data set on Klebsiella pneumoniae [4], in the data set with Escherichia coli [5] and in the data set on Escherichia coli [6] was above 32 µg/mL throughout. For the same molecule, the MIC with Enterococcus faecium [7] is 16 µg/mL (≈ 35.8 µM); in the data set on Pseudomonas aeruginosa [8] it was above 32 µg/mL; in data set [9], 4 µg/mL (≈ 8.94 µM); with Escherichia coli [10], 32 µg/mL (≈ 71.5 µM); in the data set with Staphylococcus aureus [11], above 32 µg/mL; in the data set with Acinetobacter baumannii [12] it was above 32 µg/mL. Further, the MIC in the data set on Staphylococcus aureus [13] is above 32 µg/mL; in the data set on Pseudomonas aeruginosa [14], above 32 µg/mL; with Pseudomonas aeruginosa [15], 32 µg/mL (≈ 71.5 µM); in the data set with Escherichia coli [16], 32 µg/mL (≈ 71.5 µM); in the data set on Pseudomonas aeruginosa [17], above 32 µg/mL; in the data set on Enterococcus faecium [18], 16 µg/mL (≈ 35.8 µM). Besides, the MIC with Acinetobacter baumannii [19] was above 32 µg/mL; with Klebsiella pneumoniae [21], 32 µg/mL (≈ 71.5 µM); in the data set with Pseudomonas aeruginosa [22], above 32 µg/mL; in the data set on Klebsiella pneumoniae [23], 32 µg/mL (≈ 71.5 µM); in the data set on Staphylococcus aureus [24], 8 µg/mL (≈ 17.9 µM). Also, in [20], the selectivity ratio came to 36.

The values above are taken from ChEMBL document CHEMBL4311965, “Antimicrobial activity of amphipathic α,α-disubstituted β-amino amide derivatives against ESBL - CARBA producing multi-resistant bacteria; effect of halogenation, lipophilicity and cationic character” (Eur J Med Chem, 2019).
